Measured values from ChEMBL document CHEMBL1255233, “The P-113 fragment of histatin 5 requires a specific peptide sequence for intracellular translocation in Candida albicans, which is independent of cell wall binding” (Antimicrob Agents Chemother, 2008).
The source made the active and inactive calls. The rule behind the calls is not given here.

What was measured:
[1] = Drug uptake in Candida albicans CAF4-2 cytoplasm at 31.5 uM within 5 mins by SDS-PAGE in presence of 10 mM NaPB; type: ADME
Procedure, shortened: (§1)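 Cells in 10 mM NaPB with biotin-labeled peptide (31.5–32 µM) at 37°C for 5–90 min. After β-ME cell-wall extraction, cells bead-lysed at 4°C in NaPB with protease inhibitors; cytosol from 13,000 rpm spin. Cytosolic protein (10 µg/lane) on Tricine SDS-PAGE, streptavidin-HRP blot, quantitated against peptide standards.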

[2] = Drug uptake in Candida albicans CAF4-2 cell wall extract at 31.5 uM within 5 mins by SDS-PAGE in presence of 10 mM NaPB; type: ADME, cell-based; settings: caf4-2, 5 min
Procedure, shortened: (§2)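 Wild-type or ssa2 cells were incubated with biotin-labeled peptide (31.5 µM) in 10 mM NaPB at 37°C for 5–90 min. Cell wall was extracted with 1% β-ME in ammonium carbonate (pH 8.0), 30 min at 37°C. Cytosol was obtained by glass-bead lysis with protease inhibitors. Extracts (10 µg/lane) were run on 16% Tricine SDS-PAGE, blotted, and detected with streptavidin-HRP. Amounts were quantified against peptide standards (0.06125–0.5 µg) and expressed per 10^7 cells.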

[3] = system: Candida albicans; assay: Drug uptake in Candida albicans CAF4-2 assessed as reduction of free drug in cell supernatant at 31.5 uM after 15 mins by slot blot assay; type: ADME, organism-based; settings: in vivo, 0.25 h
Procedure, shortened: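 Early-log cells (1 x 10^8) were washed and suspended in 10 mM NaPB with biotin-labeled peptide (31.5 µM) for 5–90 min with shaking. After centrifugation at 4°C, supernatants were applied to PVDF by slot blot. The membrane was blocked in 3% milk/TBST, probed with streptavidin-HRP (1:1,000), and developed for remaining free peptide.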

[4] = system: Candida albicans; assay: Drug uptake in Candida albicans CAF4-2 having ssa2delta mutation assessed as reduction of free drug in cell supernatant at 31.5 uM after 30 mins by slot blot assay; type: ADME, organism-based; settings: in vivo, 0.5 h
Procedure, shortened: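 Supernatant depletion: wt and ssa2 cells (1 x 10^8 in 1 ml 10 mM NaPB) incubated with 31.5 µM biotin-labeled peptide for 5–90 min with shaking. Cells pelleted at 4°C; 50 µl of supernatant slot-blotted onto PVDF, blocked with milk, probed with streptavidin-HRP. Buffer-only cells used as control.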

[5] = Drug uptake in Candida albicans CAF4-2 beta-ME extracted cell wall protein assessed per 10^7 cells at 31.5 uM within 5 mins by SDS-PAGE in presence of 10 mM NaPB; type: ADME, cell-based
Procedure, shortened: (§3)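 Early-log cells (1 x 10^8) washed and suspended in 10 mM NaPB with 31.5 µM biotin-labeled peptide at 37°C with shaking, sampled at timepoints to 90 min. Cell wall released with 1% β-ME in ammonium carbonate pH 8.0, 30 min, 37°C. Extract run on 16% Tricine SDS-PAGE (10 µg/lane), blotted, detected with streptavidin-HRP, quantitated against peptide standards.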

[6] = Drug uptake in Candida albicans CAF4-2 beta-ME extracted cell wall protein assessed per 10^7 cells at 31.5 uM within 15 mins by SDS-PAGE in presence of 10 mM NaPB; type: ADME, cell-based; settings: 0.25 h; procedure, shortened: as §3
[7] = Drug uptake in Candida albicans CAF4-2 cytoplasmic extract assessed per 10^7 cells at 31.5 uM within 15 mins by SDS-PAGE in presence of 10 mM NaPB; type: ADME, Cytoplasm; settings: 0.25 h; procedure, shortened: as §2
[8] = Drug uptake in Candida albicans CAF4-2 cytoplasmic extract assessed per 10^7 cells at 31.5 uM after 90 mins by SDS-PAGE in presence of 10 mM NaPB; type: ADME, Cytoplasm; settings: 1.5 h; procedure, shortened: as §2
[9] = Drug uptake in Candida albicans CAF4-2 having ssa2delta mutation cytoplasmic extract assessed per 10^7 cells at 31.5 uM upto 30 mins by SDS-PAGE in presence of 10 mM NaPB; type: ADME, Cytoplasm; settings: 0.5 h; procedure, shortened: as §1
[10] = system: Candida albicans; assay: Candidacidal activity against wild type Candida albicans CAF4-2 after 3 hrs by radial diffusion assay in presence of 100 mM NaPB; type: functional, organism-based
Procedure, shortened: (§4)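 C. albicans cells grown in YNB were set into underlay gels. Peptides were loaded into punched wells and incubated overnight. Clear-zone diameters (10 units = 1 mm) were plotted against peptide concentration and converted to cell death. Incubation was in 10 mM or 100 mM NaPB. Means and SD from three independent experiments.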

[11] = molecular target: Heat shock protein SSA2 (Candida albicans (strain SC5314 / ATCC MYA-2876) (Yeast)) (UniProt P46587); assay: Binding affinity to Candida albicans AKRLIGRKFDDHE region of Ssa2 at 2 uM by chemiluminescence assay
Heat shock protein SSA2 (Candida albicans (strain SC5314 / ATCC MYA-2876) (Yeast)), sequence (P46587 whole entry): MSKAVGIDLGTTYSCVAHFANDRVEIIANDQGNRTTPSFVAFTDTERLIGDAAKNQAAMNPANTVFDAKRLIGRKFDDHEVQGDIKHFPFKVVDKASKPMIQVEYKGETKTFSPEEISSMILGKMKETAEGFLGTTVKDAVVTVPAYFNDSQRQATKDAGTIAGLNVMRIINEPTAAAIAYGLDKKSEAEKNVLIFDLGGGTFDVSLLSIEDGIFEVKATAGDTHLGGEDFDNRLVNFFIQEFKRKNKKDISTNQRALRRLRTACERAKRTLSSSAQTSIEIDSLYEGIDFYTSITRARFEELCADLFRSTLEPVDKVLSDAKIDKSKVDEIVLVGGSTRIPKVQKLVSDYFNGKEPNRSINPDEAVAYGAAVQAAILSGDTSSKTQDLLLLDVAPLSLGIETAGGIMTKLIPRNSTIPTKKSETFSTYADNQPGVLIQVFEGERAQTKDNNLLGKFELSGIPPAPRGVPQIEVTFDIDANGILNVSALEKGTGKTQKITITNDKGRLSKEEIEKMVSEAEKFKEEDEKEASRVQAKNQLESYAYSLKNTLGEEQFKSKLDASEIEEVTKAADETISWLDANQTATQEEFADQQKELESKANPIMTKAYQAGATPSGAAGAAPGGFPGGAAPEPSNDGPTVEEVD
Procedure, shortened: (§5)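 Overlapping Ssa2p peptides spotted on cellulose-β-alanine membranes; methanol rinse, TBS (pH 8.0) washes, 2 h blocking in albumin/biotin-free buffer at room temperature. Biotin-labeled peptide (2 µM) in blocking buffer, 3 h at room temperature, washed; streptavidin-HRP (1:20,000) 1 h; chemiluminescent detection and imaging. Repeatability confirmed by reprobing after regeneration (30 min, 50°C).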

[12] = molecular target: Heat shock protein SSA2 (Candida albicans (strain SC5314 / ATCC MYA-2876) (Yeast)) (UniProt P46587); assay: Binding affinity to Candida albicans KRKNKKDISTNQR region of Ssa2 at 2 uM by chemiluminescence assay; procedure, shortened: as §5
[13] = system: Candida albicans; assay: Candidacidal activity against wild type Candida albicans CAF4-2 assessed as cell death at 31.5 uM treated for 1 hr measured after 48 hrs by microdilution plate assay; type: functional
[14] = system: Candida albicans; assay: Candidacidal activity against Candida albicans CAF4-2 having ssa1delta mutation assessed as cell death at 31.5 uM treated for 1 hr measured after 48 hrs by microdilution plate assay; type: functional
[15] = system: Candida albicans; assay: Candidacidal activity against Candida albicans CAF4-2 having ssa2delta mutation assessed as cell death at 31.5 uM treated for 1 hr measured after 48 hrs by microdilution plate assay; type: functional
[16] = system: Candida albicans; assay: Candidacidal activity against Candida albicans CAF4-2 having ssa1delta mutation assessed as cell death below 31.5 uM treated for 1 hr measured after 48 hrs by microdilution plate assay; type: functional, organism-based
[17] = system: Candida albicans; assay: Candidacidal activity against Candida albicans CAF4-2 having ssa2delta mutation assessed as cell death below 31.5 uM treated for 1 hr measured after 48 hrs by microdilution plate assay; type: functional, organism-based
[18] = system: Candida albicans; assay: Candidacidal activity against Candida albicans CAF4-2 having ssa1delta mutation after 3 hrs by radial diffusion assay; type: functional, organism-based
Procedure, shortened: (§6)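 Radial diffusion: C. albicans cells incorporated into underlay gels; peptides loaded into wells punched in the gel and incubated overnight. Clear-zone diameters (no growth) converted to cell death and plotted against peptide concentration. Means and SD of three independent experiments.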

[19] = system: Candida albicans; assay: Candidacidal activity against Candida albicans CAF4-2 having ssa2delta mutation after 3 hrs by radial diffusion assay; type: functional, organism-based; procedure, shortened: as §6
[20] = system: Candida albicans; assay: Candidacidal activity against wild type Candida albicans CAF4-2 after 3 hrs by radial diffusion assay; type: functional, organism-based; procedure, shortened: as §4
[21] = system: Candida albicans; assay: Candidacidal activity against wild type Candida albicans CAF4-2 after 3 hrs by radial diffusion assay in presence of 10 mM NaPB; type: functional, organism-based; procedure, shortened: as §4
[22] = system: Candida albicans; assay: Candidacidal activity against wild type Candida albicans CAF4-2 at >62 uM after 3 hrs by radial diffusion assay; type: functional, organism-based; procedure, shortened: as §4
[23] = system: Candida albicans; assay: Candidacidal activity against wild type Candida albicans CAF4-2 at >62 uM after 3 hrs by radial diffusion assay in presence of 100 mM NaPB; type: functional, organism-based; procedure, shortened: as §4
[24] = system: Candida albicans; assay: Candidacidal activity against wild type Candida albicans CAF4-2 assessed as cell death below 31.5 uM treated for 1 hr measured after 48 hrs by microdilution plate assay; type: functional, organism-based
Procedure, shortened: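 Candidacidal microdilution assay: 1 x 10^6 cells exposed to peptide for 1 h, diluted to quench, plated on YNB agar. Loss of viability = [1 − (colonies treated/colonies control)] x 100. Means and SD from three independent experiments.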

| Substance | Drug uptake [5] [µg] | Drug uptake [6] | Activity [10] | Activity [11] | Activity [12] | Activity [13] [%] | Activity [14] [%] | Activity [15] [%] | Activity [16] | Activity [17] | Activity [18] | Activity [19] | Activity [20] | Activity [21] | also measured |
| --- | --- | --- | --- | --- | --- | --- | --- | --- | --- | --- | --- | --- | --- | --- | --- |
| H-AKRHHGYKRKFH-OH [listing 1 of 2 here] | 0.1 | Active |  |  |  |  |  |  |  |  |  |  |  |  | Drug uptake [1]: Active; Drug uptake [2]: Active; Drug uptake [3]: Active; Drug uptake [4]: Active; Drug uptake [7]: 0.26 µg; Drug uptake [8]: 0.2 µg; Drug uptake [9]: < 0.2 µg |
| H-AKRHHGYKRKFH-OH [listing 2 of 2 here] |  |  | inactive | Active | Active | 90 | 90 | 76 | inactive | inactive | Active | inactive | Active | Active |  |
| H-AQRHHGYKRQFH-OH [listing 1 of 2 here] | 0.15 | 0.2 µg |  |  |  |  |  |  |  |  |  |  |  |  |  |
| H-AQRHHGYKRQFH-OH [listing 2 of 2 here] |  |  | inactive | inactive | inactive | < 10 | < 10 | < 10 | inactive | inactive | inactive | inactive | inactive | Active | Activity [22]: Active; Activity [23]: inactive; Activity [24]: inactive |
